Laboratory results from ChEMBL document CHEMBL5724801, “EUbOPEN Chemogenomics Library - Multiplex” (2024).
Several values for one entry are separate records, joined by “and”; a condition that tells them apart may be missing. Equal values may be shown once.

Tested on: U2OS
Assay: Multiplex assay against U2OS
Format: toxicity, cell-based
Conditions: human
In short: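 Tubulin, mitochondrial-mass and membrane-permeability phenotypes are per cents of healthy-nucleus cells. Cells were gated by CellPathfinder machine learning into Hoechst high-intensity objects or normal cells, normal cells into healthy, pyknosed or fragmented nuclei, and pyknosed cells into mitotic or apoptotic. Before that, live cells stained at seeding with Hoechst33342, BioTracker Green Microtubule Cytoskeleton Dye, MitoTracker Red and Annexin V Alexa Fluor 680 were imaged on a CQ1 microscope at 37°C and 5% CO2 after compound addition.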

[1] = 12 h, 1 µM, compound concentration 1 uM
[2] = 12 h, 10 µM, compound concentration 10 uM
[3] = 24 h, 1 µM, compound concentration 1 uM
[4] = 24 h, 10 µM, compound concentration 10 uM
[5] = 48 h, 1 µM, compound concentration 1 uM
[6] = 48 h, 10 µM, compound concentration 10 uM

SMILES: COc1c(Nc2ccc(S(C)(=O)=O)nc2C)ncnc1OC1CCN(C(=O)OC(C)C)CC1 [ADP-597]
- Population Apoptotic (%) [1]: 82% and 75%
- Population Fragmented Nuclei (%) [1]: 23% and 13%
- Population Healthy Nuclei (%) [1]: 68% and 78%
- Population Hoechst High Intensity Objects (%) [1]: 2% and 3%
- Population Membrane Permeable-Phenotype (%) [1]: 7% and 11%
- Population Mitochondria Different-Phenotype (%) [1]: 1%
- Population Mitotic Cells (%) [1]: 17% and 25%
- Population Normal (%) [1]: 97% and 96%
- Population Pyknosed Nuclei (%) [1]: 8%
- Population Tubulin-Different-Phenotype (%) [1]: 5% and 2%
- Total Cell Count [1]: 208 and 95
- Population Apoptotic (%) [2]: 93% and 85%
- Population Fragmented Nuclei (%) [2]: 27% and 10%
- Population Healthy Nuclei (%) [2]: 60% and 77%
- Population Hoechst High Intensity Objects (%) [2]: 8% and 4%
- Population Membrane Permeable-Phenotype (%) [2]: 7%
- Population Mitochondria Different-Phenotype (%) [2]: 2% and 3%
- Population Mitotic Cells (%) [2]: 6% and 14%
- Population Normal (%) [2]: 91% and 95%
- Population Pyknosed Nuclei (%) [2]: 11%
- Population Tubulin-Different-Phenotype (%) [2]: 4% and 1%
- Total Cell Count [2]: 266 and 128
- Population Apoptotic (%) [3]: 88% and 80%
- Population Fragmented Nuclei (%) [3]: 24% and 12%
- Population Healthy Nuclei (%) [3]: 67% and 79%
- Population Hoechst High Intensity Objects (%) [3]: 3%
- Population Membrane Permeable-Phenotype (%) [3]: 7% and 8%
- Population Mitochondria Different-Phenotype (%) [3]: 3%
- Population Mitotic Cells (%) [3]: 11% and 20%
- Population Normal (%) [3]: 96%
- Population Pyknosed Nuclei (%) [3]: 7% and 8%
- Population Tubulin-Different-Phenotype (%) [3]: 3% and 5%
- Total Cell Count [3]: 239 and 129
- Population Apoptotic (%) [4]: 88% and 83%
- Population Fragmented Nuclei (%) [4]: 30% and 11%
- Population Healthy Nuclei (%) [4]: 61% and 80%
- Population Hoechst High Intensity Objects (%) [4]: 6% and 5%
- Population Membrane Permeable-Phenotype (%) [4]: 8% and 6%
- Population Mitochondria Different-Phenotype (%) [4]: 2% and 4%
- Population Mitotic Cells (%) [4]: 12% and 16%
- Population Normal (%) [4]: 93% and 94%
- Population Pyknosed Nuclei (%) [4]: 8%
- Population Tubulin-Different-Phenotype (%) [4]: 4% and 1%
- Total Cell Count [4]: 305 and 155
- Population Apoptotic (%) [5]: 80% and 81%
- Population Fragmented Nuclei (%) [5]: 19% and 20%
- Population Healthy Nuclei (%) [5]: 72% and 67%
- Population Hoechst High Intensity Objects (%) [5]: 2%
- Population Membrane Permeable-Phenotype (%) [5]: 6% and 5%
- Population Mitochondria Different-Phenotype (%) [5]: 5% and 4%
- Population Mitotic Cells (%) [5]: 19% and 18%
- Population Normal (%) [5]: 97%
- Population Pyknosed Nuclei (%) [5]: 7% and 12%
- Population Tubulin-Different-Phenotype (%) [5]: 2%
- Total Cell Count [5]: 339 and 185
- Population Apoptotic (%) [6]: 79% and 92%
- Population Fragmented Nuclei (%) [6]: 24% and 10%
- Population Healthy Nuclei (%) [6]: 62% and 77%
- Population Hoechst High Intensity Objects (%) [6]: 6% and 3%
- Population Membrane Permeable-Phenotype (%) [6]: 6% and 4%
- Population Mitochondria Different-Phenotype (%) [6]: 4% and 0%
- Population Mitotic Cells (%) [6]: 20% and 8%
- Population Normal (%) [6]: 93% and 96%
- Population Pyknosed Nuclei (%) [6]: 13% and 11%
- Population Tubulin-Different-Phenotype (%) [6]: 2%
- Total Cell Count [6]: 356 and 223

SMILES: CN1CCN(c2ccc(Nc3c4ccccc4nc4ccccc34)cc2)CC1.Cl.Cl.O
- Population Apoptotic (%) [1]: 100% and 87%
- Population Fragmented Nuclei (%) [1]: 25% and 23%
- Population Healthy Nuclei (%) [1]: 65% and 69%
- Population Hoechst High Intensity Objects (%) [1]: 0%
- Population Membrane Permeable-Phenotype (%) [1]: 19% and 14%
- Population Mitochondria Different-Phenotype (%) [1]: 7% and 13%
- Population Mitotic Cells (%) [1]: 0% and 12%
- Population Normal (%) [1]: 99% and 100%
- Population Pyknosed Nuclei (%) [1]: 8% and 7%
- Population Tubulin-Different-Phenotype (%) [1]: 17% and 13%
- Total Cell Count [1]: 193 and 107
- Population Apoptotic (%) [2]: 93% and 100%
- Population Fragmented Nuclei (%) [2]: 54% and 62%
- Population Healthy Nuclei (%) [2]: 38% and 31%
- Population Hoechst High Intensity Objects (%) [2]: 0% and 2%
- Population Membrane Permeable-Phenotype (%) [2]: 65% and 70%
- Population Mitochondria Different-Phenotype (%) [2]: 95% and 100%
- Population Mitotic Cells (%) [2]: 6% and 0%
- Population Normal (%) [2]: 99% and 97%
- Population Pyknosed Nuclei (%) [2]: 7% and 6%
- Population Tubulin-Different-Phenotype (%) [2]: 82% and 85%
- Total Cell Count [2]: 213 and 132
- Population Apoptotic (%) [3]: 92% and 100%
- Population Fragmented Nuclei (%) [3]: 28% and 29%
- Population Healthy Nuclei (%) [3]: 64% and 60%
- Population Hoechst High Intensity Objects (%) [3]: 1% and 4%
- Population Membrane Permeable-Phenotype (%) [3]: 10% and 5%
- Population Mitochondria Different-Phenotype (%) [3]: 6% and 12%
- Population Mitotic Cells (%) [3]: 7% and 0%
- Population Normal (%) [3]: 98% and 95%
- Population Pyknosed Nuclei (%) [3]: 6% and 10%
- Population Tubulin-Different-Phenotype (%) [3]: 7% and 6%
- Total Cell Count [3]: 200 and 124
- Population Apoptotic (%) [4]: 100% and 90%
- Population Fragmented Nuclei (%) [4]: 46% and 69%
- Population Healthy Nuclei (%) [4]: 42% and 23%
- Population Hoechst High Intensity Objects (%) [4]: 4% and 10%
- Population Membrane Permeable-Phenotype (%) [4]: 85% and 96%
- Population Mitochondria Different-Phenotype (%) [4]: 96% and 100%
- Population Mitotic Cells (%) [4]: 0% and 10%
- Population Normal (%) [4]: 95% and 89%
- Population Pyknosed Nuclei (%) [4]: 11% and 7%
- Population Tubulin-Different-Phenotype (%) [4]: 90% and 100%
- Total Cell Count [4]: 205 and 148
- Population Apoptotic (%) [5]: 87% and 100%
- Population Fragmented Nuclei (%) [5]: 36% and 40%
- Population Healthy Nuclei (%) [5]: 52% and 47%
- Population Hoechst High Intensity Objects (%) [5]: 4% and 5%
- Population Mitochondria Different-Phenotype (%) [5]: 4% and 7%
- Population Mitotic Cells (%) [5]: 12% and 0%
- Population Normal (%) [5]: 95% and 94%
- Population Pyknosed Nuclei (%) [5]: 10% and 12%
- Population Tubulin-Different-Phenotype (%) [5]: 3% and 9%
- Total Cell Count [5]: 231 and 147
- Population Apoptotic (%) [6]: 96% and 100%
- Population Fragmented Nuclei (%) [6]: 53% and 76%
- Population Healthy Nuclei (%) [6]: 30% and 19%
- Population Hoechst High Intensity Objects (%) [6]: 18% and 15%
- Population Membrane Permeable-Phenotype (%) [6]: 91% and 100%
- Population Mitochondria Different-Phenotype (%) [6]: 90% and 96%
- Population Mitotic Cells (%) [6]: 3% and 0%
- Population Normal (%) [6]: 81% and 84%
- Population Tubulin-Different-Phenotype (%) [6]: 93% and 100%
- Total Cell Count [6]: 243 and 173
